The values that follow come from ChEMBL document CHEMBL1140410, “Discovery of the novel antithrombotic agent 5-chloro-N-({(5S)-2-oxo-3- [4-(3-oxomorpholin-4-yl)phenyl]-1,3-oxazolidin-5-yl}methyl)thiophene- 2-carboxamide (BAY 59-7939): an oral, direct factor Xa inhibitor” (J Med Chem, 2005).

SMILES strings stand for the structures. Bounds are passed on as bounds.

The term ED50 denotes the dose that gives a 50% effect, or the effect in half of the subjects. For orientation: half-life means the time in which the quantity being followed falls by half. Read a low half-life as rapid decline. By clearance is commonly meant the volume of plasma or blood freed of the substance per unit of time. The low end stands for a low capacity for elimination, the high end for a high capacity for elimination. As usually defined, the bioavailability is dose-corrected exposure relative to a reference, in per cent. Read a low bioavailability as little systemic uptake. As usually defined, the IC50 is the concentration that inhibits the measured activity by half. Read a low IC50 as greater potency.

Data set [1] has as its target T1, Coagulation factor X (Homo sapiens, UniProt P00742). The experiment in a line: In vitro inhibitory concentration of compound required to double the time to fibrin formation upon incubation with human plasma for 10 minutes at 37 degrees C. It counts as functional, cell-free. In a few lines:
(§1)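 Inhibitor at increasing concentrations, or solvent, added to plasma and incubated 10 min at 37 °C. PT then measured in a coagulometer using commercial kits and compared with control plasma. Value is the concentration that doubles time to fibrin formation.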

For data set [2], the species on record is Rattus norvegicus. The experiment in a line: In vitro inhibitory concentration of compound required to double the time to fibrin formation upon incubation with rat plasma for 10 minutes at 37 degrees C. Type of data set: functional. The method in brief:
as §1

The subject of data set [3] is Rattus norvegicus. Kind of data set: In vivo antithrombotic activity of compound in the arteriovenous shunt model in anesthetized rats after peroral administration. As to conditions: po. It counts as functional. In a few lines: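 Anesthetized rats, AV shunt from right carotid artery to left jugular vein, containing a nylon thread folded into a 20 mm double string. Compound in solutol/ethanol/water (40%/10%/50% v/v/v), or vehicle, dosed orally 90 min before thrombus induction. Shunt opened for 15 min, then the thread with thrombus was removed and weighed.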

Data set [4] is described as follows: Half-life after intravenous administration to rats. Particulars: rat, in vivo. It counts as ADME, organism-based.
Data set [5] relates to Rattus norvegicus. Kind of data set: In vivo antithrombotic activity of compound in the arteriovenous shunt model in anesthetized rats after intravenous administration. It counts as functional. The method in brief: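 Anesthetized rats with a carotid artery to jugular vein shunt: PE-60 catheters joined by a 30 mm PE-160 tube holding a rough nylon thread folded into a 20 mm double string. Compound in PEG/water/glycerol (996 g/100 g/60 g), or vehicle, given as iv bolus into a tail vein 10 min before thrombus induction. Shunt open 15 min; thread with thrombus withdrawn and weighed.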

The nature of data set [6]: Apparent volume of distribution at equilibrium after intravenous administration in rats. It counts as ADME, organism-based. As to conditions: rat, in vivo, read-out: Vss.
Data set [7] can be described thus: Plasma clearance in wistar rats after intravenous administration of the compound at a dose of 0.3 mg/kg. Also on record: dose 0.3 mg/kg, route intravenous. Type of data set: ADME, organism-based. As to conditions: rat. The method in brief:
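Rats given 0.3 mg kg-1 iv in plasma/DMSO (99:1), 2 mL kg-1.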

The nature of data set [8]: Bioavailability in female Beagle dog is the mean value of AUCnorm perorally to AUCnorm intravenously. It counts as ADME, organism-based, Canis lupus familiaris. As to conditions: in vivo, po. The method in brief:
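Female beagle dogs dosed po at 0.3, 1 and 3 mg kg-1, 1 mL kg-1. Bioavailability = AUCnorm after oral dosing divided by AUCnorm after iv 0.3 or 1.0 mg kg-1 infusion.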

The nature of data set [9]: Mean apparent volume of distribution at equilibrium after administration in female Beagle dogs at a dose of 0.3 and 1 mg kg-1 intravenously. It counts as ADME, organism-based, Canis lupus familiaris. More on the design: dose 1 mg kg-1, route intravenous. As to conditions: dog, in vivo, iv, read-out: Vss.
Data set [10] is described as follows: Fraction of unbound compound in rat plasma. Type of data set: ADME, cell-free. The method in brief:
(§2)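 Equilibrium dialysis of [14C]-labelled compound in plasma at targets of 0.1–100 mg L-1. Spiked plasma preincubated 15 min at 37 °C, then dialyzed 1 h at 37 °C against PBS pH 7.4 across a cellulose membrane. Radioactivity in buffer and plasma counted by LSC; fu = cu/c × 100.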

Data set [11] can be described thus: Mean apparent volume of distribution at equilibrium after intravenous administration in rats at a dose of 1 and 3 mg/kg. Type of data set: ADME, organism-based. More on the design: dose 3 mg/kg, route intravenous. As to conditions: rat, in vivo, read-out: Vss. The method in brief: (§3)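 Rats given 1 and 3 mg kg-1 iv in PEG400/water (6:4), 5 mL kg-1. Values are means over both doses.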

A short description of data set [12]: Fraction of unbound compound in female Beagle dog plasma. Type of data set: ADME, cell-free, Canis lupus familiaris. Particulars: read-out: Fraction free drug in plasma. The method in brief: as §2
Data set [13] is described as follows: Mean plasma clearance in female Beagle dogs after intravenous administration of the compound at a dose of 0.3 and 1 mg/kg. Type of data set: ADME, organism-based, Canis lupus familiaris. Also on record: dose 1 mg/kg, route intravenous. Particulars: dog.
Data set [14] in a line: Oral bioavailability in rat. It counts as ADME, organism-based. Particulars: in vivo.
Data set [15] is described as follows: Mean plasma clearance in wistar rats after intravenous administration of the compound at a dose of 1 and 3 mg/kg. Also on record: dose 3 mg/kg, route intravenous. As to conditions: rat. It counts as ADME, organism-based. In a few lines: as §3
A short description of data set [16]: Mean half-life after intravenous administration to female Beagle dogs at a dose of 0.3 and 1 mg/kg. Also on record: dose 1 mg/kg, route intravenous. It counts as ADME, organism-based, Canis lupus familiaris. Particulars: dog, in vivo.
Data set [17] is described as follows: Mean half-life after intravenous administration to rats at a dose of 1 and 3 mg/kg. It counts as ADME, organism-based. Particulars: rat, in vivo. More on the design: dose 3 mg/kg, route intravenous. The method in brief: as §3
For data set [18], the target named is T1, Coagulation factor X. Kind of data set: In vitro inhibition of human coagulation factor Xa after incubation for 10 min at 25 degree C.
Data set [19] in a line: Plasma clearance in wistar rats after intravenous administration of the compound at a dose of 1 mg/kg. As to conditions: rat. Type of data set: ADME, organism-based. More on the design: dose 1 mg/kg, route intravenous. The method in brief:
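Rats given 1 mg kg-1 iv in EtOH/PEG400 (1:9), 1 mL kg-1.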

T1 sequence (P00742 41-179 limits assumed): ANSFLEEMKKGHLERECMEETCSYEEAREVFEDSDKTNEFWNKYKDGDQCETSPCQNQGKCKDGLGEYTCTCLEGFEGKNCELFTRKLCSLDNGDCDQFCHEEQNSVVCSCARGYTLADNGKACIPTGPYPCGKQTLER
T1 sequence (P00742 235-488 limits assumed): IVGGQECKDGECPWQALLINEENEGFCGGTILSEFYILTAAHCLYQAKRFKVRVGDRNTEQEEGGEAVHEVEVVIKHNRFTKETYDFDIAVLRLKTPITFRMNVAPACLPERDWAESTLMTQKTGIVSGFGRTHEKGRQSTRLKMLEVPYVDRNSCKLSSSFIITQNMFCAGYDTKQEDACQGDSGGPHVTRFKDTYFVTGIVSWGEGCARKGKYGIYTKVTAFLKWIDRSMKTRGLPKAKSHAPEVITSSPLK

Turning to `Nc1cc(N2C[C@H](CNC(=O)c3ccc(Cl)s3)OC2=O)ccc1N1CCOCC1=O`, the Concentration on Coagulation factor X [1] was determined as 0.3 µM; in the data set listed under Rattus norvegicus [2], 0.49 µM.

In the case of `O=C(NC[C@H]1CN(c2ccc(N3CCOCC3=O)c(F)c2)C(=O)O1)c1ccc(Cl)s1`, the median effective dose (ED50) in the data set on Rattus norvegicus [3] amounted to 10 mg/kg; in the data set on Rattus norvegicus [5], 1 mg/kg. For the same molecule, the Concentration is 0.17 µM on Coagulation factor X [1] and 0.32 µM in the data set listed under Rattus norvegicus [2]. In addition, in data set [4], the half-life is 18 min. Moreover, the Vd in data set [6] was determined as 0.32 L/kg. This molecule also gave a clearance in data set [7] of 18.2 mL/min/kg.

As for `O=C(NC[C@H]1CN(c2ccc(N3CCOCC3=O)cc2)C(=O)O1)c1ccc(Cl)s1` [RIVAROXABAN], the bioavailability in data set [8] turned out to be 86%; in data set [14], 60%. Further, the ED50 in the data set on Rattus norvegicus [3] turned out to be 5 mg/kg; in the data set on Rattus norvegicus [5] it was 1 mg/kg. The figures for the Vd in data set [9] and in [11] were 0.4 L/kg and 0.3 L/kg, respectively. The Concentration on Coagulation factor X [1] is 0.23 µM; in the data set listed under Rattus norvegicus [2], 0.3 µM. Further, in data set [10], the “Fraction free drug in plasma” value amounted to 1.3%. Further, the fraction unbound in data set [12] stood at 0.104. The clearance is 5 mL/min/kg in data set [13] and 6.67 mL/min/kg in data set [15]. Also, the half-life in [16] and in data set [17] was 54 min each time.

`O=C(NC[C@H]1CN(c2ccc(N3CCSCC3)c(F)c2)C(=O)O1)c1cccs1` yielded an IC50 on Coagulation factor X [18] of 20000 nM.

For `Nc1cc(C(=O)NC[C@H]2CN(c3ccc(N4CCOCC4=O)cc3)C(=O)O2)sc1Cl`, at Coagulation factor X [18], half-maximal inhibition (IC50) required 8.5 nM.

As to `O=C(NC[C@H]1CN(c2ccc(N3CCOCC3=O)c(C(F)(F)F)c2)C(=O)O1)c1ccc(Cl)s1`, the values for the Concentration on Coagulation factor X [1] and in the data set filed under Rattus norvegicus [2] were 0.26 µM and 0.32 µM, respectively. The ED50 with Rattus norvegicus [5] was 3 mg/kg.

On Coagulation factor X [18], `N=C(N)COc1cccc(CN2CC3C(NC(=O)c4ccc(Cl)s4)C=CC[C@H]3C2=O)c1` (some centres not stated) registered an IC50 of 120 nM.

In the case of `O=C(NC[C@H]1CN(c2ccc(N3CCCC3=O)cc2)C(=O)O1)c1ccc(Cl)s1`, the results for the ED50 in the data set on Rattus norvegicus [3] and in the data set with Rattus norvegicus [5] were above 30 mg/kg and 7 mg/kg, respectively. In data set [4], this molecule gave a half-life of 66 min. The same molecule came in with a Concentration in the data set filed under Rattus norvegicus [2] of 2.8 µM. Moreover, the fraction unbound in [10] (read-out: Fraction free drug in plasma) stood at 0.002. Besides, the clearance in data set [19] is 2.83 mL/min/kg. For the same molecule, the Vd in data set [6] is 0.21 L/kg. In [14], this molecule displayed a bioavailability of 65%.
